We go through three sequences from PMC4109024 (Nature communications, 2014).

“Also recorded” adds a separate entry of the source. Where only a bound is given, the exact number is not on record here.

Series [1] has as its system CNGB3-Myc transfected A431 cells. The series can be described thus: Cell viability assay, CNGB3-positive A431 cells. The format is cell-based. The settings on record: 37°C, 6 hours, ATP by CellTiter Glo; for Concentration above which cell viability was affected, CNGB3-positive A431: single peptide. Put shortly: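 CNGB3–MYC-transfected A431 cells, with untransfected CNGB3-negative A431 as control, grown in DME/F12 with 10% FCS. Cells were exposed to single peptides or the two-peptide combination at a range of concentrations for 6 h at 37 °C. Peptide stocks were 100 μg/μl in DMSO, and a DMSO-only control was run at 0.01% final. Viability was read as ATP content by CellTiter Glo luminescence.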
A general note: Cellular ATP, detected with luciferase, serves as a proxy for viable cell number.

Series [2] has as its system CNGB3-expressing A431 cells. Briefly: Inhibition of KLAK-z13 plus HLA-z13 cytotoxicity by z13 / palmitoyl-z13. Format: cell-based. The settings on record: KLAK-z13 100 μg/ml + HLA-z13 25 μg/ml, 37 °C, 6 hours; average of triplicate; repeated three times.
The test system of series [3] is human endometrial adenocarcinoma Ishikawa cells. Briefly: Phage binding/internalization to Ishikawa cells. The format is cell-based. The settings on record: cloned phage, 37°C, 30 min; plaque forming assay; repeated three times. Put shortly: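 Phage clones came from a T7 library of linear 9-mer peptides. Each selection round had two steps: 1 h in vivo subtraction in female mouse peritoneum, then 30 min internalization into Ishikawa monolayers at 37 °C. Clones from three such rounds were each added to Ishikawa monolayers, or A431 controls, for 30 min at 37 °C. Internalized phage was counted by plaque assay, and binding was expressed as plaques recovered relative to phage added.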

Series [4] concerns Ishikawa cell surface proteins. Briefly: z13 affinity isolation of biotinylated Ishikawa cell surface proteins. Conditions: biotinylated Ishikawa lysate; z13 peptide 1 mg/ml elution; avidin blot. The format is binding, human. The gist of the method: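 Ishikawa monolayers were surface-biotinylated with sulpho-NHS-LC-biotin (0.5 mg/ml in PBS, 30 min) and solubilized at 4 °C in TBS with 50 mM octyl-thio-glucoside and protease inhibitors. Lysate was precleared on agarose for 2 h at 4 °C, then bound to peptide-conjugated agarose. Elution used peptide at 1 mg/ml, with an irrelevant peptide as control. Eluates were analysed by SDS–PAGE, peroxidase-avidin blot and chemiluminescence.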

Series [5] has as its system CNGB3-MYC expressing HEK293T cells. Briefly: TUNEL apoptosis assay, CNGB3-MYC HEK293T cells. The format is cell-based. The gist of the method:
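HEK293T cells transfected with CNGB3–MYC were cultured for 20 h at 37 °C with one of these treatments: no peptide; targeting peptide, 100 μg/ml; pro-apoptotic peptide, 100 μg/ml; its conjugate, 100 μg/ml; endosome-escaping conjugate, 25 μg/ml; or conjugates at 100 plus 25 μg/ml. Stocks were 100 μg/μl in DMSO. Apoptosis was detected by immunoperoxidase TUNEL.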

Series [6] has the same test system. Briefly: Biotin-z13 localization / endosome-escaping activity. The format is cell-based. Conditions: 37°C, 30 min, biotin-z13 in presence of HLAH-z13; Alexa 488-avidin.

As to VRRADNRPG [z13], the “Cell viability, CNGB3-positive A431” value in series [1] is “cell viability was not affected”. Also, the “Blocking of cytotoxicity of KLAK-z13 plus HLA-z13” value in series [2] is “blocked”. In addition, the “Binding strength to Ishikawa cells among phage clones” value in series [3] is given as “the strongest binder”. Moreover, in series [4], the “Protein bound to z13 beads and eluted by z13 peptide” value was “single 68 kDa protein”.

Regarding KLAKLAKKLAKLAKKLAKVRRADNRPG [dKLAK-z13], in series [1], the “Cell viability, CNGB3-positive A431” value is “cell viability was not affected except at high concentrations” and the “Concentration above which cell viability was affected, CNGB3-positive A431” value is > 200 µg/mL. Also, the “Apoptosis of CNGB3-MYC transfected HEK293T cells, dKLAK-z13 alone” value in series [5] (culture medium of transfected cells, concentration not given) is “apoptosis was not induced; also recorded: did not induce apoptosis”.

Take HLAHLAHHLAHLAHHLAHVRRADNRPG [HLAH-z13]: the “Effect on biotin-z13 localization (endosome-escaping activity)” value in series [6] was “diffuse cytoplasmic signals”. Moreover, in series [1], the “Cell viability, CNGB3-positive A431” value is reported as “cell viability was not affected except at high concentrations” and the “Concentration above which cell viability was affected, CNGB3-positive A431” value was > 50 µg/mL. In addition, the “Apoptosis of CNGB3-expressing HEK293T cells, HLAH-z13 25 μg/ml” value in series [5] (25 μg/ml, 37°C, 20 hours, TUNEL) is “did not undergo apoptosis”.
